Screening results deposited in PubChem by NMMLSC.
Sampled rows, rich in hits. Any-hit rate of the full collection: about 2.3%.
MEKK2 mut-MEK5 = signal of MEK5 binding to mutant human MEKK2 PB1 domain | percent response, % at 10 µM | 290,000 compounds, 0.35% hits | AID 1530 | bead flow cytometry, Alexa488-MEK5 binding to MEKK2 mutant; in the data active = percent response above about 24%, passing the limit was not always enough
MEKK2 WT-MEK5 = raises or lowers MEK5 binding to wildtype human MEKK2 PB1 domain; binding response (% of control), % at 10 µM; bead flow cytometry, Alexa488-MEK5 binding to MEKK2 WT; actives lie on both sides; 290,000 compounds, 1.1% hits; Q9Y2U5; in the data active = binding response below about 67% or above about 130%
ABCG2 block = inhibitors of human ABCG2 transporter, ABCB1 counter-screen | Q9UNQ0 | IgMXP3 cells, JC-1 efflux, flow cytometry | inhibition, % at 6.6 µM | 190,000 compounds, 0.1% hits | AID 1325;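 active = inhibition above 80%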;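 note: 0% = DMSO and 100% = nicardipine control wells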
Target sequence (Q9UNQ0 whole entry, looked up): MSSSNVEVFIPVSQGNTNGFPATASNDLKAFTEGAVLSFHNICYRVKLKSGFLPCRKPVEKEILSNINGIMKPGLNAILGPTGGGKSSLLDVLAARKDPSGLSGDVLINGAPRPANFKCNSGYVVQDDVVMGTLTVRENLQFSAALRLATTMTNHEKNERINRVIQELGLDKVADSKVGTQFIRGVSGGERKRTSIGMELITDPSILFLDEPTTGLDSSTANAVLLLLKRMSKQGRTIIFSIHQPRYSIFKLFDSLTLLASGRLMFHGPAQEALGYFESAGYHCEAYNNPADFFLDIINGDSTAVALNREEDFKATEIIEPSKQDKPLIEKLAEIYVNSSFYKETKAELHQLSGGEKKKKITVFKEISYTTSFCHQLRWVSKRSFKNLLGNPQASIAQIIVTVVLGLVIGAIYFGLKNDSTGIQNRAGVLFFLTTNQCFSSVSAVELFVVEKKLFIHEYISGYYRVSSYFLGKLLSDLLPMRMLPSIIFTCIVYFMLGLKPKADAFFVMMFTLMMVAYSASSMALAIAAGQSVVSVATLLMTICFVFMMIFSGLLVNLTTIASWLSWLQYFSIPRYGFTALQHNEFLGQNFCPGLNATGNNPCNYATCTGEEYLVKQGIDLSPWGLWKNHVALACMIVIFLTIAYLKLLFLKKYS
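Measure – % inhibition of efflux relative to nicardipine and DMSO · Test system – ABCG2 IgMXP3 and barcoded ABCB1 CCRF-Adr cell mix · Control set – nicardipine as high control, DMSO as low control · Compound – one concentration, 6.6 µM final · Signal – flow cytometry of retained JC-1 fluorescence · Timing – 10 min exposure at 25 °C with rotation, no wash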
MEKK3 PB1 HTS = modulators (inhibitors or enhancers) of MEK5 binding to human MEKK3 PB1 domain; bead-based flow cytometry, Alexa488-MEK5 binding to MEKK3; actives lie on both sides; 0 = blocked by unlabeled MEK5, 100 = vehicle; binding response (% of control), % at 10 µM; 290,000 compounds, 1.4% hits; AID 1529;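 active = binding response more than 3 SD above or below the average of its plate-row segment, actives on both sides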;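 note: Alexa488 bead fluorescence after subtracting the streptavidin-only scavenger bead signal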
ABCB1 block = inhibitors of human ABCB1 transporter, ABCG2 counter-screen; AID 1326; 190,000 compounds, 0.067% hits; P08183; CCRF-Adr cells, JC-1 efflux, flow cytometry; inhibition, % at 6.6 µM; in the data active = inhibition above about 40%;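 note: 0% = vehicle and 100% = reference inhibitor; higher value means more JC-1 retained so stronger ABCB1 efflux block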
MEKK2wt confirm = raises or lowers MEK5 binding to wildtype human MEKK2, retest. shares compounds with MEKK3 PB1 HTS. bead flow cytometry, Alexa488-MEK5 binding to MEKK2 WT; actives lie on both sides. binding response (% of control), % at 10 µM. 5,900 compounds, 2.4% hits; in the data active = binding response below about 16% or above about 210%; inactive = in between
MEKK2mut confirm = signal of MEK5 binding to mutant human MEKK2, retest; percent response, % at 10 µM; shares compounds with MEKK3 PB1 HTS; 5,900 compounds, 2% hits; bead flow cytometry, Alexa488-MEK5 binding to MEKK2 mutant; in the data active = percent response mostly above about 71%, no sharp cut-off; inactive = mostly below about 38%;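 note: higher means compound restores mutant binding toward wildtype level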
MEKK3 confirm = confirmation of inhibitors of MEK5 binding to human MEKK3; 5,900 compounds, 1.8% hits; shares compounds with MEKK3 PB1 HTS; binding response (% of control), % at 10 µM; bead flow cytometry, Alexa488-MEK5 binding to MEKK3; hits give low values;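 active = binding response below 72% of control, or above a set upper limit, though filed actives all read lower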;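 note: 100% = DMSO only wells and 0% = binding blocked by excess unlabeled MEK5; lower values mean stronger disruption of MEK5 binding to MEKK3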
Active calls of the source: *; x = not tested or not shown; [ ] = another dose, or the depositor's remark.

SMILES	MEKK2 mut-MEK5	MEKK2 WT-MEK5	ABCG2 block	MEKK3 PB1 HTS	ABCB1 block	MEKK2wt confirm	MEKK2mut confirm	MEKK3 confirm
COc1ccc(CNCCC(c2ccccc2)c2ccc(OC(C)C)cc2)cc1OC (configuration not stated)	22	151*	x	106	x	147	34	110
CN(C)CCCn1c(SCC(=O)N2c3ccccc3Sc3ccccc32)nc2ccccc2c1=O	45	166*	-5	103	7	157	25	102
COCCCN1C(=O)C(=O)/C(=C(/O)c2ccccc2)C1c1ccc(N(C)C)cc1 (configuration not stated)	223*	152*	3	102	1	97	-3	97
O=C1N=c2ccccc2=C1c1[nH]c(=S)[nH]c1O	2	106	1	66*[inhibitor]	0	110	9	103
Cc1ccc(Cl)cc1NC(=O)C1CC1c1ccccc1 (configuration not stated)	0	99	x	104	x	x	x	x
O=C(NCCC1=CCCCC1)C(=O)c1c[nH]c2ccccc12	1	106	-1	133*	0	96	-12	99
CCn1nc(C)c(NS(=O)(=O)c2ccc(C)cc2)c1C	2	88	4	73*[inhibitor]	0	104	7	107
CN(C)c1ccc(C(CN)c2c[nH]c3ccccc23)cc1 (configuration not stated)	0	110	3	69*[inhibitor]	1	131	18	97
CN(C)c1ccc(C2/C(=C(/O)c3ccccc3)C(=O)C(=O)N2CCCC(=O)O)cc1 (configuration not stated)	-3	105	x	107	x	x	x	x
O=C(O)c1nc(NCCc2ccccc2)ncc1Cl	-1	97	x	102	x	x	x	x
Cc1ccccc1S(=O)(=O)Cc1ccc(C(=O)NCCCN2CCC(C)CC2)o1	2	102	x	98	x	x	x	x
Cc1cccc(NC(=O)COC(=O)Cc2cccc(C(F)(F)F)c2)c1C	1	117	0	145*	0	103	8	103
N#C/C(=C\c1ccc2c(c1)OCCO2)C(=O)Nc1nccs1	3	102	x	101	x	x	x	x
COCCCNC(=O)COc1ccc(Cl)c(C)c1	-5	92	3	87	0	x	x	x
COc1cccc(-c2csc(NC(=O)C3CC3)n2)c1	2	106	-2	109	-1	x	x	x
CCCCC1=CC2=C(c3ccco3)C(=O)C(C)(OC(=O)c3ccc(OC)cc3)C(=O)C2=CN1Cc1ccc2c(c1)OCO2 (configuration not stated)	1	138*	x	120	x	83	-9	87
COc1cc(NC(=O)CN(C)Cc2ccc(OC(F)F)cc2)c(C)cc1[N+](=O)[O-]	4	99	12	100	2	x	x	x
CCOC(=O)c1c(C)[nH]c(C)c1S(=O)(=O)N1CCCCC1	-4	92	x	97	x	x	x	x
FC(F)(F)c1cc(-c2ccco2)nc(NCc2cccnc2)n1	x	x	26	x	3	x	x	x
CC1CCC(C(C)C)C(OCC(O)C[N+]2(C)CCCCC2)C1 (configuration not stated)	-12	85	1	94	0	x	x	x
Cc1ccc(SCc2cc(=O)[nH]c(/N=C(\N)Nc3cccc4ccccc34)n2)cc1	0	108	12	137*	1	101	-7	104
CCN1CCN(c2ccc(NC(=O)c3cccc(OCc4ccccc4)c3)cc2)CC1	34	171*	3	100	0	147	27	106
COc1ccc(C(CCN)c2ccc3c(c2)OCO3)cc1 (configuration not stated)	28*	124	x	102	x	132	16	105
C=CCCc1ccc(C#N)c(SCc2c(C(=O)OCC)c3cc(OC(C)=O)c(Br)cc3n2C)n1	17	81	-1	103	0	x	x	x
COC(=O)c1c(NC(=O)CSc2nc(-c3ccco3)cc(C(F)(F)F)n2)sc2c1CCCC2	-22	-8.0*[inhibitor]	1	0.0*[inhibitor]	0	108	12	109
SMILES	MEKK2 mut-MEK5	MEKK2 WT-MEK5	ABCG2 block	MEKK3 PB1 HTS	ABCB1 block	MEKK2wt confirm	MEKK2mut confirm	MEKK3 confirm
O=C(N/C(=C/c1ccccc1Cl)C(=O)N1CCCCC1)c1ccco1	5	106	x	103	x	x	x	x
Cc1cc2ccccc2n1CCNC(=O)COc1ccccc1	-27	33*[inhibitor]	4	58*[inhibitor]	0	65	-16	88
CCc1ccc(-c2nc(CS(=O)CC(=O)NCc3ccco3)c(C)o2)cc1 (configuration not stated)	2	104	x	100	x	x	x	x
Cc1c(NC(=O)c2ccc(NC(=O)C3CC3)cc2)cccc1C(=O)O	7	106	x	105	x	x	x	x
CCOC(=O)c1c(NC(=O)c2cccs2)sc2c1CCC2	-1	92	x	88	x	x	x	x
COc1cc(OC)c(NC(=O)C2CCCO2)cc1Cl (configuration not stated)	0	104	x	104	x	x	x	x
COc1ccccc1C1CC(c2ccc(F)cc2)Nc2ncnn21 (configuration not stated)	-3	99	0	100	0	x	x	x
CS(=O)(=O)N1CCN(c2ccc(NC(=O)c3cccnc3Cl)cc2)CC1	-20	-3.0*[inhibitor]	0	1.0*[inhibitor]	0	96	-7	84
COc1ccc(NC(=O)/C(C#N)=C/c2cc(C)n(-c3ccc(N4CCOCC4)c([N+](=O)[O-])c3)c2C)cc1	0	102	-5	132*	0	102	3	106
CC1Cc2ccccc2N1C(=O)Cn1cnc2c1c(=O)n(C)c(=O)n2C (configuration not stated)	9	107	x	104	x	x	x	x
CCN(CC)CCCNc1ncnc2ccccc12	-1	103	-1	98	0	x	x	x
Cc1cc(Cl)ccc1OCC(=O)Nc1cccnc1	4	102	x	103	x	x	x	x
Cc1ccccc1NC(=O)c1c(Cl)nc(C)c(Cl)c1C	-1	104	1	104	0	x	x	x
O=C(NCc1cccs1)c1cccc(S(=O)(=O)N2CCCCC2)c1	3	104	3	102	1	x	x	x
COc1ccc(CCNC(=O)c2n[nH]c3ccccc23)cc1	-5	95	14	100	1	x	x	x
COc1ccc2ccccc2c1/C=N/O	6	121	2	133*	1	98	1	101
Cc1cnc(=O)[nH]c1SCc1ccccc1F	-7	93	x	91	x	x	x	x
NC(N)=N/N=C/c1ccc(OCc2ccc(Cl)cc2)cc1	29*	183*	18	96	1	205	56	106
